b-catenin transl – alters nuclear translocation of beta-catenin in HeLa cells; immunofluorescence imaging; nuclear translocation activity, % at 5 µM; 190,000 tested, 0.3% active;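 active = nuclear translocation activity above 50% at 5 µM, with a well cell count of 50 or more; inconclusive = wells under 50 cells across six images, flagged as toxic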;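 note: per-cell ratio of nuclear to cytoplasmic median beta-catenin stain intensity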
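System: HeLa cells, endogenous beta-catenin; compound dosing: 5 µM primary single dose, 0.1% DMSO, 0.02–20 µM confirmation series; incubation: 24 h compound exposure at 37°C, 5% CO2; signal: beta-catenin immunofluorescence imaging with DAPI; evaluation: % activation, nuclear-to-cytoplasmic median beta-catenin signal ratio per cell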
Autophagy HCS – alters autophagy in cells; AID 463193; 190,000 tested, 0.98% active; MEF GFP-LC3 puncta imaging; test concentration mostly 10 µM; calls only at 10 µM (by protocol);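 active = percentage of spot-positive cells more than 3 SD above its plate mean, without a fluorescence outlier flag or 80% toxicity; inconclusive = no clear call, values can overlap the other calls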
MT stabilize HCS – stabilizes microtubules in HeLa cells; HeLa tubulin immunostaining HCS, 24 h; share of cells brighter than vehicle mean+2SD; % tubulin-high responders, % at 10 µM; 200,000 tested, 0.83% active; AID 2205;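 active = plate Z-score above 3 for both tubulin-high and condensed-nucleus cell shares, with cell loss under 80%, at 10 µM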;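 note: anti alpha tubulin signal scored within the nucleus-defined area of each cell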
Insulin prom up – MIN6 insulin promoter up-regulation; MIN6 insulin promoter-GFP reporter, high-content imaging; hits give high values; AID 1625; 190,000 tested, 0.3% active; z-score at 5 µM;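 active = z-score above 3 at 5 µM with at least 500 cells counted in the well; inconclusive = wells under 500 cells, flagged as cytotoxic or low count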
Hits are given with their value; n = inactive; u = inconclusive; x = not tested or not shown; + = active, no number. In the library only some 1.9% were active in any assay of this set; here they are far more common.

SMILES	b-catenin transl	Autophagy HCS	MT stabilize HCS	Insulin prom up
CCCCNc1cc(C(=O)O)cc(S(N)(=O)=O)c1Oc1ccccc1	n	n	n	x
COc1ccc(/C=N/Nc2nc(Nc3ccccc3)nc(N3CCCC3)n2)cc1[N+](=O)[O-]	n	+	n	n
CC(=O)CSc1nnc2c3ccccc3nc(C(C)(C)C)n12	n	n	n	x
COc1ccccc1S(=O)(=O)Cc1ccc(C(=O)N2CCN(c3ccccc3)CC2)o1	n	n	n	n
O=C(N/N=C/c1c(Cl)cccc1Cl)c1n[nH]c2c1CCCC2	n	n	n	x
O=C(CSCc1c(F)cccc1Cl)Nc1cccnc1	n	+	n	n
CNCCCNCc1ccc(SC)cc1	x	n	n	x
O=C(O)CCCN1C(=O)/C(=C/c2ccc(-c3nc4ccccc4s3)o2)SC1=S	n	n	n	n
CCCOC(=O)/C(=C\c1ccc([N+](=O)[O-])o1)NC(=O)c1ccccc1	n	+	n	n
Cc1ccc(C(=O)c2cc([N+](=O)[O-])ccc2N2CCOCC2)cc1C	n	n	19.5	n
CN(CC(=O)Nc1ccccc1Br)Cc1nc2ccccc2c(=O)[nH]1	n	n	n	x
Cc1cc2cc(CN(CC3CCCO3)C(=S)Nc3ccccc3)c(=O)[nH]c2cc1C (stereo not drawn)	n	n	13.6	u
Cc1ccc(C(=O)CSc2nnc3c4ccccc4nc(C(C)(C)C)n23)cc1	n	n	25.7	n
COC(=O)/C(=C1/Oc2cc(C)oc(=O)c2S1)C(F)(F)F	n	+	n	n
Cc1ccc(C(=O)c2cc([N+](=O)[O-])ccc2N2CCCCC2)cc1C	77.9	n	n	n
Cc1cccc(C(=O)N/N=C2\CS(=O)(=O)N(C)c3ccsc32)c1	n	x	x	n
COCCn1c(SCC(=O)Nc2ccc(C)cc2C)nc2c(oc3ccccc32)c1=O	x	+	n	n
N#CC1=C(N)Oc2c(ccc3ccccc23)C1c1cccs1 (stereo not drawn)	130.8	+	20.0	n
COc1ccc(CCNC(=S)NCc2ccc(Cl)c(Cl)c2)cc1OC	n	n	n	n
Cc1ccc(S(=O)(=O)NCCc2nnc3ccc(SCC(=O)Nc4nc(C)cs4)nn23)cc1	n	n	n	n
COC(=O)c1c(C)oc2ccc(N(C(=O)c3ccncc3)S(=O)(=O)c3ccc(C)cc3)cc12	162.2	n	n	u
N#Cc1sc2nc(-c3cccs3)cc(-c3ccccc3)c2c1N	x	n	n	x
CCOc1ccc(NC(=O)C2CCC(C)(C(=O)O)C2(C)C)cc1 (stereo not drawn)	n	n	n	3.64
Cc1cc(NC(=O)c2noc3c2CCCC3)no1	x	+	n	n
COC(=O)CC/C(O)=C1\C(=O)CC(C)(C)CC1=Nc1ccccc1OC	n	n	16.7	x
SMILES	b-catenin transl	Autophagy HCS	MT stabilize HCS	Insulin prom up
O=S(=O)(Nc1ccccn1)c1cccs1	n	n	n	n
COc1cccc(Sc2ccccc2/C=N/NC(N)=O)c1	n	n	15.2	n
Cc1ccc(CN2CCN(C3CCCC3)C(CCO)C2)s1 (stereo not drawn)	n	n	n	n
Nc1nonc1-c1nc2ccccc2n1Cc1ccccc1	x	+	n	n
O=C(O)CC1SC(N/N=C/c2ccc(Br)cc2)NC1=O (stereo not drawn)	n	n	n	n
CC(=O)c1ccc(Nc2cc(C)nc3c(C)cccc23)cc1	67	n	18	n
COc1ccc(/C=N/NC(=O)c2csc(-n3nc(C)cc3C(F)(F)F)n2)cc1	107.8	n	29.7	n
O=[N+]([O-])c1cccc(-c2ccc(/C=N/Nc3nc(N4CCCCC4)nc(N4CCCCC4)n3)o2)c1	n	n	n	n
CCOc1ccc(/C(O)=C2/C(=O)C(=O)N(CCN(CC)CC)C2c2cccs2)cc1 (stereo not drawn)	n	x	x	n
Cc1ccc(/C=C(\NC(=O)c2ccccc2)C(=O)N2CCCC2C(=O)O)cc1 (stereo not drawn)	n	n	n	n
COc1cc(C2C(C#N)=C(C)NC3=C2C(=O)c2ccccc23)cc(OC)c1OC (stereo not drawn)	n	n	16	n
Cc1cc(NC(=O)CCCSc2nc(-c3ccco3)cc(C(F)(F)F)n2)n(-c2ccccc2)n1	n	n	n	x
Nc1cc(-c2ccc(Br)cc2)nn1Cc1ccccc1	n	n	n	n
CC(=O)Nc1ccc2ccc3cccc4ccc1c2c34	n	n	n	x
COc1ccc(-c2csc(NC(=O)C3=NN(c4ccccc4)C(=O)CC3)n2)cc1	n	n	n	n
O=C(NCc1ccc(F)cc1)C1CCCN(S(=O)(=O)c2cccnc2)C1 (stereo not drawn)	n	n	n	3.5
CCOC(=O)C1CN(S(C)(=O)=O)c2cc(CC(=O)OC)ccc2O1 (stereo not drawn)	n	n	n	n
Cc1ccc(C)c(NC(=S)NCc2cccn2C)c1	n	n	n	n
Cc1cc(C)cc(C(=O)NC(=S)Nc2ccc(Cc3ccncc3)cc2)c1	n	n	12	x
O=C(N1CCN(c2ccccn2)CC1)N1c2ccccc2Sc2ccccc21	n	n	30.9	n
C#CCOC(=O)Nc1ccc(=O)n(Cc2c(Cl)cccc2Cl)c1	x	n	n	x
Nc1nonc1-c1nc2ccccc2n1CC(=O)Nc1ccccc1	n	x	x	n
Cc1noc(C)c1CSc1nc2ccccc2n1C	n	+	n	n
CN(C)C(=O)CSc1cccc2cccnc12	x	+	n	n
CCCCSc1nc2c(cnn2-c2ccc(C)c(C)c2)c(=O)[nH]1	x	+	n	n
SMILES	b-catenin transl	Autophagy HCS	MT stabilize HCS	Insulin prom up
O=C(Nc1ccc(Cc2ccncc2)cc1)c1ccc(Br)o1	n	+	n	n
N#Cc1sc2nc(-c3ccccc3)cc(C(F)(F)F)c2c1N	n	+	n	x
CCc1ccc(CCC(=O)Nc2ncc(Cc3ccccc3Cl)s2)o1	150.0	n	11.9	n
Cc1ccc(-c2cc(C(=O)O)n(-c3ccc(S(N)(=O)=O)cc3)n2)cc1	n	n	n	n
C/C(=N\NC(=O)c1c(Br)cnn1C)c1ccc(NC(=O)c2ccc(F)cc2)cc1	n	n	n	n
CC(C)c1ccc(NC(=O)c2ccc(NS(C)(=O)=O)cc2)cc1	n	+	n	n
N#Cc1c(NC(=O)C2CC(c3ccccc3O)=NO2)sc2c1CCC2 (stereo not drawn)	n	n	n	n
CC(=O)Nc1ncc(Cc2cc(Cl)ccc2Cl)s1	n	+	n	n
O=C1CC(c2ccccc2)CC(O)=C1C=NCCCN1CCOCC1 (stereo not drawn)	52.9	n	n	x
Cc1ccccc1NC(NC(=O)c1cccs1)C(Cl)(Cl)Cl (stereo not drawn)	n	n	n	n
CCOC(=O)c1sc2nc(Cc3ccc(Cl)cc3)[nH]c(=S)c2c1C	n	n	n	n
CCOC(=O)CN1CC23C=CC(O2)C(C(=O)Nc2ccc(OC)cc2OC)C3C1=O (stereo not drawn)	n	x	n	x
FC(F)(F)c1cc(-c2ccco2)nc(NCc2ccccc2)n1	n	n	n	n
COc1ccc2oc(-c3ccccc3[N+](=O)[O-])cc(=O)c2c1	n	n	16	n
COCCn1c(SCC(=O)Nc2ccccc2C)nc2c(oc3ccccc32)c1=O	n	n	n	n
Cc1noc(C)c1COc1ccc(CC(=O)NC2CCCCCC2)cc1	n	n	n	n
O=C(NNC(=O)c1c(F)cccc1F)c1ccccc1-n1cccc1	n	n	n	n

Compound activity from PubChem.
